Kir21 inh – inhibitors of mouse Kir2.1 inward-rectifier potassium channel | HEK293-Kir2.1, FluxOR thallium flux fluorescence; stronger effect = lower value | actives 0.85% (n = 310,000) | B-score at 10 µM | P35561;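 active = fluorescence ratio B-score at or below minus 3 SD of library scores, with starting-brightness B-score within 2 SD, cut at about -4.2 in these data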;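 also: channel flux triggered by added potassium and thallium sulfate stimulus; B-score of peak minus minimum fluorescence over baseline after thallium stimulus; more negative B-score means stronger Kir2.1 block with less thallium influx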
KCNQ1 inh – human KCNQ1 channel inhibition | CHO-K1 KCNQ1, FluxOR thallium flux fluorescence; stronger effect = higher value | B-score at 10 µM | actives 1.3% (n = 310,000) | P51787;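 active = compounds whose thallium flux B-score, printed positive for inhibition, exceeds three library SD while starting fluorescence stays within three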;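 also: channel opened by potassium depolarization with thallium stimulus after 20 min compound exposure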
KCNK9 block – blocks the human KCNK9 two-pore domain potassium channel. Q9NPC2. HEK293 KCNK9, FluxOR thallium flux fluorescence; stronger effect = lower value. B-score at 10 µM. actives 1.2% (n = 310,000). AID 488922;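 active = ratio B-score over 3 SD below the library mean, with starting fluorescence within 5 SD of its mean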;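 also: negative B-score means less thallium flux so channel inhibition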
hERG protect – shields human hERG channel from block by proarrhythmic agents | Q12809 | CHO-hERG, FluxOR thallium flux, dofetilide IC70 present | activation (rescue from dofetilide block), less the hit threshold, % at 10 µM | actives 0.51% (n = 310,000);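 active = activation above the mean of controls blocked by dofetilide plus 5 SD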;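 also: thallium influx through hERG after potassium depolarization seen as dye fluorescence rise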
Target sequence (Q12809 whole entry, looked up): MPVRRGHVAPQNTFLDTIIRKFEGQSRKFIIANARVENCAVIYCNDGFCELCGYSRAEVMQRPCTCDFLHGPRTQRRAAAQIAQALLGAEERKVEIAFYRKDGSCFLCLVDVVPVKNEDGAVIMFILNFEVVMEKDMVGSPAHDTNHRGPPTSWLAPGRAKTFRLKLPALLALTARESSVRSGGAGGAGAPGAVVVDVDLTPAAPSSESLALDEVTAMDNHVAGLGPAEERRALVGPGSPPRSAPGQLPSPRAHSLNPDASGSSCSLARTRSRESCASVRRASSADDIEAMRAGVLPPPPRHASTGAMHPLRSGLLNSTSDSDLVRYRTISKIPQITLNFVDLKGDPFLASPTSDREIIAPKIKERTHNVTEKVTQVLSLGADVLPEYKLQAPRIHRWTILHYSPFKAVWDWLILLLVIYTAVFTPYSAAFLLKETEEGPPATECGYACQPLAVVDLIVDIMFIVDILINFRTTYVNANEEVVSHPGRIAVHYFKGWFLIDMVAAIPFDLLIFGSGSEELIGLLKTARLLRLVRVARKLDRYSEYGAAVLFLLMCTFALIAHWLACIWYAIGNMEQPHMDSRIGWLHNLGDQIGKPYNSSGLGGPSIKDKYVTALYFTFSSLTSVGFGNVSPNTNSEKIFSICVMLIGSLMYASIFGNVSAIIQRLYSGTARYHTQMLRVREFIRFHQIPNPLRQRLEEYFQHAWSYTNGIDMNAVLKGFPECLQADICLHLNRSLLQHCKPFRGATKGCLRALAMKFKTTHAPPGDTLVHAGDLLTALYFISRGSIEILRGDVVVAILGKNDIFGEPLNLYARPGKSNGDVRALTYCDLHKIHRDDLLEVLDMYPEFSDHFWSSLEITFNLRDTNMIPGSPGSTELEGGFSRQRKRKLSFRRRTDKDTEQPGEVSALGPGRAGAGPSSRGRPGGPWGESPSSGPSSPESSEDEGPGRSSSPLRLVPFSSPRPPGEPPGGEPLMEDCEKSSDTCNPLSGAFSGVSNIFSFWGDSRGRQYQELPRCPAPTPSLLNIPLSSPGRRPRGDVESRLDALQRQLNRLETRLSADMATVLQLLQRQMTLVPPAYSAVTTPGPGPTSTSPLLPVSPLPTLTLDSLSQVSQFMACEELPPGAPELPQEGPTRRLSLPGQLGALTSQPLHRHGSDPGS
KCNQ1 act – human KCNQ1 channel potentiation or activation; P51787; CHO-K1 KCNQ1, thallium flux FluxOR fluorescence; stronger effect = higher value; B-score at 10 µM; actives 0.35% (n = 310,000); AID 2648;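 active = fluorescence ratio B-score, a plate-corrected score, at least three library SD, with initial intensity B-score within 5 SD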
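assay system = CHO-K1 cells stably expressing KCNQ1 | medium = assay buffer, equal DMSO in all wells | timing = 37 °C overnight plating, 90-min dark dye load, 20-min compound pretreatment | measured by = kinetic FluxOR thallium fluorescence, 10-s 1-Hz baseline, 110-s post-stimulus read | measure = fluorescence change relative to baseline, converted to B score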
KCNK3 block – human KCNK3 channel inhibition, primary screen; O14649; CHO-KCNK3 thallium flux, FluxOR fluorescence; stronger effect = lower value; B-score at 10 µM; actives 0.84% (n = 340,000); AID 602410;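 active = B-score under library mean minus 4 SD, starting fluorescence ratio at most library mean plus 5 SD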;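 also: more negative B-score means stronger inhibition of thallium flux through KCNK3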
Numbers without * were called inactive. This is a sample that favours compounds with a hit; in the whole collection about 3.8% have one here.

For COc1ccc(-c2cc3ccccc3oc2=O)cc1NC(=O)c1ccc(Br)o1 the results were Kir21 inh -0.76, KCNQ1 inh inactive, KCNK9 block inactive, hERG protect -1, KCNQ1 act inactive and KCNK3 block inactive.
Screening COc1ccc(Br)cc1CN(C)CC(=O)Nc1cccc(S(N)(=O)=O)c1 returned Kir21 inh -4.6*, KCNQ1 inh inactive, KCNK9 block inactive, hERG protect -9, KCNQ1 act inactive and KCNK3 block inactive.
`CCc1nn(CC(=O)NCCCN2CCN(CC)CC2)c(=O)c2cc3occc3n12` gave Kir21 inh -1.7, KCNQ1 inh inactive, KCNK9 block inactive, hERG protect -5, KCNQ1 act inactive and KCNK3 block inactive.
Screening O=C(CC1Oc2ccccc2NC1=O)NCc1ccccc1 (centres undefined) returned Kir21 inh 0.33, KCNQ1 inh inactive, KCNK9 block inactive, hERG protect -2, KCNQ1 act inactive and KCNK3 block inactive.
For Cc1[nH]nc(SCC(=O)N2CCCCC2)c1[N+](=O)[O-] the results were Kir21 inh -0.91, KCNQ1 inh inactive, KCNK9 block inactive, hERG protect -5, KCNQ1 act 10* and KCNK3 block inactive.
`O=C(CCN1C(=O)c2ccccc2S1(=O)=O)NCc1ccccc1` gave Kir21 inh -0.04, KCNQ1 inh inactive, KCNK9 block inactive, hERG protect -13, KCNQ1 act inactive and KCNK3 block inactive.
`COc1ccc(NC(=O)Nc2ccc3c(c2)C(=O)N([C@H](C)CO)C[C@H](C)[C@@H](CN(C)C(=O)Nc2ccc(C(F)(F)F)cc2)O3)cc1` gave KCNK3 block inactive.
Screening Cc1cc(Cl)c2oc(C(=O)N3CCN(c4ccncc4)CC3)c(C)c2c1 returned Kir21 inh -5.1*, KCNQ1 inh inactive, KCNK9 block inactive, hERG protect -17, KCNQ1 act inactive and KCNK3 block inactive.
`CCc1cc(CNC(=O)C2CCC(=O)N(Cc3ccc(Cl)cc3)C2)on1` (centres undefined) gave Kir21 inh -1.1, KCNQ1 inh inactive, KCNK9 block inactive, hERG protect -1, KCNQ1 act inactive and KCNK3 block inactive.
For CCCOC(=O)c1ccc(NC(=O)c2ccccc2OC)cc1 the results were Kir21 inh 2.5, KCNQ1 inh inactive, KCNK9 block -7.5*, hERG protect -12, KCNQ1 act inactive and KCNK3 block inactive.
For Cc1nnc(SCc2ccc(F)cc2)n1NC/C=C/c1ccccc1 the results were Kir21 inh -5.1*, KCNQ1 inh inactive, KCNK9 block inactive, hERG protect -11, KCNQ1 act inactive and KCNK3 block inactive.
O=C(Nc1ccc(N2CCCC2)c(S(=O)(=O)Nc2cccc(C(F)(F)F)c2)c1)c1cccs1 was read as Kir21 inh -0.26, KCNQ1 inh inactive, KCNK9 block -7*, hERG protect -8, KCNQ1 act inactive and KCNK3 block inactive.
For COc1ccc(C2C(C(C)=O)=C(C)N=c3s/c(=C\c4cc(C)n(C)c4C)c(=O)n32)c(OC)c1 (centres undefined) the results were Kir21 inh -3.2, KCNQ1 inh 9*, KCNK9 block inactive, hERG protect -25, KCNQ1 act inactive and KCNK3 block inactive.
`CCN(C(=O)CSc1nc2ccccc2c(=O)n1-c1ccccc1F)C1CCS(=O)(=O)C1` (centres undefined) gave KCNK3 block -11*.
Screening COc1ccc(N2CC(C(=O)NC3=NCCS3)CC2=O)cc1 (centres undefined) returned Kir21 inh -0.01, KCNQ1 inh inactive, KCNK9 block inactive, hERG protect -20, KCNQ1 act inactive and KCNK3 block inactive.
`CC1(C)N=C(N)NC(Nc2cccc(Br)c2)=N1` gave Kir21 inh 0.07, KCNQ1 inh inactive, KCNK9 block inactive, hERG protect -6, KCNQ1 act 9* and KCNK3 block inactive.
`COc1ccc(NC(=O)CN(C)C(=O)c2cc3c(s2)CCC(C)C3)cc1` (centres undefined) gave Kir21 inh -1.5, KCNQ1 inh inactive, KCNK9 block inactive, hERG protect -13, KCNQ1 act inactive and KCNK3 block inactive.

Screens from PubChem.
